In publication PMC2726660 (Archives of biochemistry and biophysics, 2009):
Where two headings read alike, the source gives them in different places.

How the values were obtained:
[1] = system: MCF-7 human breast carcinoma cells; assay: Growth of human breast carcinoma MCF-7 cells; type: cell-based; details: for IC50: read-out: Inhibition of cell growth IC50 (μM) ± S. D., MCF-7 cells, 48 h, sulforhodamine B
Procedure, shortened: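 MCF-7 cells from the NCI drug screening group, grown in RPMI with 10% heat-treated fetal bovine serum. About 5,000 cells per well seeded, adhered overnight, then exposed to test compound for 48 h at 37 °C in humidified 5% CO2; final DMSO 0.5% (v/v). Growth read as cellular protein by sulforhodamine B staining. IC50 is 50% growth inhibition.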

[2] = system: purified bovine brain tubulin; assay: Electron microscopy of polymer morphology; type: biochemical; details: 10 μM compound, 10 μM tubulin, 0.75 M glutamate, 30 min at 30 °C
Procedure, shortened: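 Purified bovine brain tubulin with microtubule-associated proteins removed, at 10 μM, in 0.75 M monosodium glutamate (stock pH 6.6), 10 μM GTP and 4% DMSO. Test compound at 10 μM, with a no-addition control. After 30 min at 30 °C, aliquots were put on carbon-coated Formvar copper grids and stained with 5-10 drops of 1% uranyl acetate. Excess stain was wicked off and grids examined by TEM.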

[3] = cited from earlier work
[4] = system: purified bovine brain tubulin; assay: Centrifugal assay for spiral formation; type: biochemical; details: threshold EC50 < 100 μM
Procedure, shortened: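 Purified bovine brain tubulin (MAP-free) at 10 μM in 0.75 M monosodium glutamate (stock pH 6.6), 10 μM GTP, 4% (v/v) DMSO as compound solvent. Incubated 20 min at 30 °C, then centrifuged 15 min at room temperature (about 20 °C). Lowry protein measured in supernatant and in uncentrifuged mixture. EC50 is the concentration removing 50% of tubulin from the supernatant versus no-compound reactions.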

tubulin [5] = assay: Binding of radiolabeled colchicine to tubulin; parameters: species or system bovine
preformed microtubules = assay: Binding of radiolabeled paclitaxel to preformed microtubules; details: unpublished data
[6] = system: purified bovine brain tubulin; assay: Turbidimetric tubulin assembly assay in glutamate; type: biochemical
cultured cells = assay: Microtubule bundle formation in cultured cells; type: cell-based; details: synthetic compound
tubulin [7] = assay: Binding of [3H]vinblastine to tubulin; details: authors' attempt to reproduce ref 3
tubulin [8] = details: cited from earlier work

Work on `CC12CCCn3ccc(c31)-c1ccccc1NC(=O)CC2` (stereo not shown) [Compound 5] yielded an IC50 [1] of 3.8 ± 1 µM.
With `CC[C@]1(O)C[C@@H]2CN(CCc3c([nH]c4ccccc34)[C@@](C(=O)OC)(c3cc4c(cc3OC)N(C)[C@H]3[C@@](O)(C(=O)OC)[C@H](OC(C)=O)[C@]5(CC)C=CCN6CC[C@]43[C@@H]65)C2)C1` [vinblastine] the “morphology of polymer formed in glutamate with 10 μM GTP” value [2] was “typical tight spirals”.
For (+)-rhazinilam, the “activity of the enantiomer, in words” value [3] is listed as “inactive”.
For (±)-rhazinilam, the “activity in the tubulin-based (spiralization) assay, in words” value [4] was “approximately half as active as (−)-rhazinilam”, the IC50 [1] was 1.8 ± 0.7 µM and the “activity in the cell-based (MCF-7) assay, in words” value ([1]; threshold IC50 < 10 μM) was “approximately half as active as (−)-rhazinilam”.
In the case of (−)-rhazinilam, the IC50 [1] is reported as 0.97 ± 0.3 µM, the “inhibition of the binding of radiolabeled colchicine to tubulin” value (tubulin [5]) is reported as “no inhibitory effect” and the “inhibition of the binding of radiolabeled paclitaxel to preformed microtubules” value (preformed microtubules) is reported as “no inhibitory effect”. The “disassembly of polymer at 0 °C” value ([6]; 20 μM compound + 0.4 mM GTP, 0.75 M glutamate (Fig. 5, curve 4)) was “little disassembly”, the “disassembly of polymer at 0 °C” value ([6]; 20 μM compound, no GTP, 0.75 M glutamate (Fig. 5, curve 2)) was “disassembled slowly in the cold” and the “concentration at end of the inhibitory effect on tubulin assembly” value ([6]; 0.8 M glutamate, 0.4 mM GTP, 10 μM tubulin (Fig. 2, curve 4)) was 3 µM. The “concentration at onset of spiral induction” value ([6]; 0.8 M glutamate, 0.4 mM GTP, 10 μM tubulin (Fig. 2, curve 5)) was 4 µM, the “effect on microtubules in cultured cells” value (cultured cells) was “formation of extensive bundled microtubules” and the “inhibition of the binding of [3H]vinblastine to tubulin” value (tubulin [7]) was “unable to reproduce this result”. For the same compound, the “inhibition of the binding of [3H]vinblastine to tubulin” value (tubulin [8]) was “inhibited the binding”.
